{"source": "ChEMBL document CHEMBL1123371", "about": "“5-HT1 and 5-HT2 binding characteristics of some quipazine analogues” (J Med Chem, 1986)", "key": {"[1]": {"assay": "Displacement of [3H]5-HT from 5-hydroxytryptamine 1 receptor of rat cortical membrane homogenates"}, "Rattus norvegicus [2]": {"test_system": "Rattus norvegicus", "assay": "Compound was evaluated in stimulus generalization test using animals trained to discriminate TFMPP from saline, and the mean responses per min at dose of 2.5 mg/kg", "type": "functional", "in_short": "(§1)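 Male Sprague-Dawley rats (n = 6) trained to discriminate 0.5 mg/kg TFMPP HCl from saline on a two-lever operant task, VI 15-s food reward. Challenge doses were given ip in random order 15 min before a 2.5-min extinction test, with at least three training sessions between tests. Fewer than five total responses was scored as disruption.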"}, "Rattus norvegicus [3]": {"test_system": "Rattus norvegicus", "assay": "Compound was evaluated in tests of stimulus generalization using animals trained to discriminate DOM from saline, and the drug appropriate responding at dose of 2.7 mg/kg; Not responding", "type": "functional, organism-based", "parameters": "dose 2.7 mg/kg", "in_short": "(§2)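 Male Sprague-Dawley rats (n = 10) trained to discriminate 1.0 mg/kg DOM HCl from saline on a two-lever operant task, VI 15-s food reinforcement. Test doses were given ip in random order, 15 min pre-session, with at least three training sessions between tests. Responding was scored in a 2.5-min extinction session. Rats with fewer than five total responses were counted as disrupted.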"}, "[4]": {"target": "Serotonin 2 (5-HT2) receptor (Rattus norvegicus, UniProt P30994+P08909+P14842)", "assay": "Displacement of [3H]ketanserin from 5-hydroxytryptamine 2 receptor of rat cortical membrane homogenates"}, "Rattus norvegicus [5]": {"test_system": "Rattus norvegicus", "assay": "Compound was evaluated in stimulus generalization studies in DOM trained animals and the number of animals responding /number to receive dose of drug at dose of 2.7 mg/kg; 1/4", "type": "functional", "in_short": "as §2"}, "Rattus norvegicus [6]": {"test_system": "Rattus norvegicus", "assay": "Compound was evaluated in tests of stimulus generalization using animals trained to discriminate DOM from saline, and the mean responses per min at dose of 0.5 mg/kg", "type": "functional", "in_short": "as §2"}, "Rattus norvegicus [7]": {"test_system": "Rattus norvegicus", "assay": "Compound was evaluated in stimulus generalization studies in DOM trained animals and the number of animals responding /number to receive dose of drug at dose of 2.5 mg/kg; 3/6", "type": "functional", "in_short": "as §2"}, "Rattus norvegicus [8]": {"test_system": "Rattus norvegicus", "assay": "Stimulus generalization studies in TFMPP trained animals and the number of animals responding /number to receive dose of drug was determined at dose of 0.5 mg/kg; 3/3", "type": "functional", "in_short": "as §1"}, "Rattus norvegicus [9]": {"test_system": "Rattus norvegicus", "assay": "Stimulus generalization studies in TFMPP trained animals and the number of animals responding /number to receive dose of drug was determined at dose of 1 mg/kg; 3/4", "type": "functional", "in_short": "as §1"}, "Rattus norvegicus [10]": {"test_system": "Rattus norvegicus", "assay": "Compound was evaluated in tests of stimulus generalization using animals trained to discriminate DOM from saline, and the drug appropriate responding at dose of 2.2 mg/kg; Not responding", "type": "functional, organism-based", "parameters": "dose 2.2 mg/kg", "in_short": "as §2"}, "Rattus norvegicus [11]": {"test_system": "Rattus norvegicus", "assay": "Compound was evaluated in stimulus generalization test using animals trained to discriminate TFMPP from saline, and the drug appropriate responding at dose of 1.0 mg/kg", "type": "functional", "in_short": "as §1"}, "Rattus norvegicus [12]": {"test_system": "Rattus norvegicus", "assay": "Compound was evaluated in stimulus generalization studies in DOM trained animals and the number of animals responding /number to receive dose of drug at dose of 2.2 mg/kg; 2/5", "type": "functional", "in_short": "as §2"}, "Rattus norvegicus [13]": {"test_system": "Rattus norvegicus", "assay": "Compound was evaluated in stimulus generalization studies in DOM trained animals and the number of animals responding /number to receive dose of drug at dose of 0.5 mg/kg; 3/3", "type": "functional", "in_short": "as §2"}, "Rattus norvegicus [14]": {"test_system": "Rattus norvegicus", "assay": "Stimulus generalization studies in TFMPP trained animals and the number of animals responding /number to receive dose of drug was determined at dose of 2.5 mg/kg; 5/5", "type": "functional", "in_short": "as §1"}, "Rattus norvegicus [15]": {"test_system": "Rattus norvegicus", "assay": "Compound was evaluated in tests of stimulus generalization using animals trained to discriminate DOM from saline, and the mean responses per min at dose of 2.5 mg/kg", "type": "functional", "in_short": "as §2"}, "Rattus norvegicus [16]": {"test_system": "Rattus norvegicus", "assay": "Compound was evaluated in stimulus generalization test using animals trained to discriminate TFMPP from saline, and the drug appropriate responding at dose of 2.5 mg/kg", "type": "functional", "in_short": "as §1"}, "Rattus norvegicus [17]": {"test_system": "Rattus norvegicus", "assay": "Compound was evaluated in stimulus generalization test using animals trained to discriminate TFMPP from saline, and the drug appropriate responding at dose of 0.5 mg/kg", "type": "functional", "in_short": "as §1"}, "Rattus norvegicus [18]": {"test_system": "Rattus norvegicus", "assay": "Compound was evaluated in tests of stimulus generalization using animals trained to discriminate DOM from saline, and the mean responses per min at dose of 2.0 mg/kg", "type": "functional", "in_short": "as §2"}, "Rattus norvegicus [19]": {"test_system": "Rattus norvegicus", "assay": "Compound was evaluated in stimulus generalization test using animals trained to discriminate TFMPP from saline, and the mean responses per min at dose of 1.0 mg/kg", "type": "functional", "in_short": "as §1"}, "Rattus norvegicus [20]": {"test_system": "Rattus norvegicus", "assay": "Compound was evaluated in stimulus generalization studies in DOM trained animals and the number of animals responding /number ot receive dose of drug at dose of 2.0 mg/kg; 3/4", "type": "functional", "in_short": "as §2"}, "Rattus norvegicus [21]": {"test_system": "Rattus norvegicus", "assay": "Compound was evaluated in tests of stimulus generalization using animals trained to discriminate DOM from saline, and the drug appropriate responding at dose of 2.0 mg/kg", "type": "functional", "in_short": "as §2"}, "Rattus norvegicus [22]": {"test_system": "Rattus norvegicus", "assay": "Compound was evaluated in tests of stimulus generalization using animals trained to discriminate DOM from saline, and the drug appropriate responding at dose of 2.5 mg/kg", "type": "functional", "in_short": "as §2"}, "Rattus norvegicus [23]": {"test_system": "Rattus norvegicus", "assay": "Compound was evaluated in tests of stimulus generalization using animals trained to discriminate DOM from saline, and the drug appropriate responding at dose of 3.0 mg/kg; Not responding", "type": "functional, organism-based", "parameters": "dose 3 mg/kg", "in_short": "as §2"}, "Rattus norvegicus [24]": {"test_system": "Rattus norvegicus", "assay": "Compound was evaluated in stimulus generalization studies in DOM trained animals and the number of animals responding /number to receive dose of drug at dose of 3.0 mg/kg; 1/4", "type": "functional", "in_short": "as §2"}, "Rattus norvegicus [25]": {"test_system": "Rattus norvegicus", "assay": "Compound was evaluated in tests of stimulus generalization using animals trained to discriminate DOM from saline, and the drug appropriate responding at dose of 0.5 mg/kg", "type": "functional", "in_short": "as §2"}, "Rattus norvegicus [26]": {"organism": "Rattus norvegicus", "assay": "Compound was tested for the doses at which the animals would be expected to make approximately 50% of their responses on the DOM-appropriate lever", "type": "functional", "in_short": "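DOM-trained rats (1.0 mg/kg DOM HCl vs saline, two-lever, VI 15 s, food) were given ip doses 15 min before a 2.5-min extinction session. Where >80% of responses fell on the DOM lever (generalization), the dose expected to give about 50% DOM-lever responding was calculated from dose–response data and reported with 95% confidence limits.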"}, "Rattus norvegicus [27]": {"test_system": "Rattus norvegicus", "assay": "Compound was evaluated in stimulus generalization test using animals trained to discriminate TFMPP from saline, and the mean responses per min at dose of 0.5 mg/kg", "type": "functional", "in_short": "as §1"}}, "note": "Calls of active or inactive are those of the source. The rule behind the calls is not given here.", "data": [{"smiles": "c1ccc2c(N3CCNCC3)cccc2c1", "values": [{"measurement": "Ki", "setting": "[1]", "value": 0.005, "unit": "µM"}, {"measurement": "Mean response/min", "setting": "Rattus norvegicus [2]", "value": 16.4}, {"measurement": "Drug responding", "setting": "Rattus norvegicus [3]", "value": "inactive"}, {"measurement": "Ki", "setting": "[4]", "value": 0.018, "unit": "µM"}, {"measurement": "Activity", "setting": "Rattus norvegicus [5]", "value": 1}, {"measurement": "Mean response/min", "setting": "Rattus norvegicus [6]", "value": 18}, {"measurement": "Activity", "setting": "Rattus norvegicus [7]", "value": 3}, {"measurement": "Activity", "setting": "Rattus norvegicus [8]", "value": 3}, {"measurement": "Activity", "setting": "Rattus norvegicus [9]", "value": 3}, {"measurement": "Drug responding", "setting": "Rattus norvegicus [10]", "value": "inactive"}, {"measurement": "Drug responding", "setting": "Rattus norvegicus [11]", "value": 41, "unit": "%"}, {"measurement": "Activity", "setting": "Rattus norvegicus [12]", "value": 2}, {"measurement": "Activity", "setting": "Rattus norvegicus [13]", "value": 3}, {"measurement": "Activity", "setting": "Rattus norvegicus [14]", "value": 5}, {"measurement": "Mean response/min", "setting": "Rattus norvegicus [15]", "value": 2.6}, {"measurement": "Drug responding", "setting": "Rattus norvegicus [16]", "value": 96, "unit": "%"}, {"measurement": "Drug responding", "setting": "Rattus norvegicus [17]", "value": 15, "unit": "%"}, {"measurement": "Mean response/min", "setting": "Rattus norvegicus [18]", "value": 8.8}, {"measurement": "Mean response/min", "setting": "Rattus norvegicus [19]", "value": 17.3}, {"measurement": "Activity", "setting": "Rattus norvegicus [20]", "value": 3}, {"measurement": "Drug responding", "setting": "Rattus norvegicus [21]", "value": 7, "unit": "%"}, {"measurement": "Drug responding", "setting": "Rattus norvegicus [22]", "value": 37, "unit": "%"}, {"measurement": "Drug responding", "setting": "Rattus norvegicus [23]", "value": "inactive"}, {"measurement": "Activity", "setting": "Rattus norvegicus [24]", "value": 1}, {"measurement": "Drug responding", "setting": "Rattus norvegicus [25]", "value": 14, "unit": "%"}, {"measurement": "ED50", "setting": "Rattus norvegicus [26]", "value": 1, "unit": "mg/kg"}, {"measurement": "Mean response/min", "setting": "Rattus norvegicus [27]", "value": 19.1}]}, {"smiles": "COc1cccc2ccc(N3CCCCC3)nc12", "values": [{"measurement": "Ki", "setting": "[1]", "value": 33, "unit": "µM"}, {"measurement": "Ki", "setting": "[4]", "value": 71, "unit": "µM"}]}]}
